Measured values as given in ChEMBL document CHEMBL3393056, “Identification of nicotinamide phosphoribosyltransferase (NAMPT) inhibitors with no evidence of CYP3A4 time-dependent inhibition and improved aqueous solubility” (Bioorg Med Chem Lett, 2015).

Tests used:
[1] = Cmax in rat at 5 mg/kg, po; format: ADME, organism-based; parameters: dose 5 mg/kg, route oral; details: in vivo
How it was run: (§1)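 Male Sprague Dawley rats and male beagle dogs were dosed IV at 1 mg/kg or orally at 5 mg/kg. Plasma concentration–time profiles were followed. Each time point is the mean from three separate animals.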

[2] = AUC in dog at 5 mg/kg, po; format: ADME, organism-based, Canis lupus familiaris; parameters: dose 5 mg/kg, route oral; details: plasma; how it was run: as §1
[3] = Oral bioavailability in dog at 5 mg/kg; format: ADME, organism-based, Canis lupus familiaris; details: in vivo; how it was run: as §1
[4] = Half life in rat at 1 mg/kg, iv; format: ADME, organism-based; parameters: dose 1 mg/kg, route intravenous; details: in vivo; how it was run: as §1
[5] = Clearance in dog at 1 mg/kg, iv; format: ADME, organism-based, Canis lupus familiaris; parameters: dose 1 mg/kg, route intravenous; details: in vivo; how it was run: as §1
[6] = Clearance in rat at 1 mg/kg, iv; format: ADME, organism-based; parameters: dose 1 mg/kg, route intravenous; details: in vivo; how it was run: as §1
[7] = Volume of distribution at steady state in dog at 1 mg/kg, iv; format: ADME, organism-based, Canis lupus familiaris; parameters: dose 1 mg/kg, route intravenous; details: in vivo, read-out: Vdss; how it was run: as §1
[8] = Oral bioavailability in rat at 5 mg/kg; format: ADME, organism-based; details: in vivo; how it was run: as §1
[9] = Cmax in dog at 5 mg/kg, po; format: ADME, organism-based, Canis lupus familiaris; parameters: dose 5 mg/kg, route oral; details: in vivo; how it was run: as §1
[10] = AUC in rat at 5 mg/kg, po; format: ADME, organism-based; parameters: dose 5 mg/kg, route oral; details: plasma; how it was run: as §1
[11] = Half life in dog at 1 mg/kg, iv; format: ADME, organism-based, Canis lupus familiaris; parameters: dose 1 mg/kg, route intravenous; details: in vivo; how it was run: as §1
[12] = Volume of distribution at steady state in rat at 1 mg/kg, iv; format: ADME, organism-based; parameters: dose 1 mg/kg, route intravenous; details: in vivo, read-out: Vdss; how it was run: as §1

| Cmax [1] [nM] | AUC [2] [µM·h] | bioavailability [3] [%] | half-life [4] [min] | clearance [5] [mL/min/kg] | clearance [6] [mL/min/kg] | Vd [7] [L/kg] | bioavailability [8] [%] | Cmax [9] [µM] | AUC [10] [µM·h] | half-life [11] [min] | Vd [12] [L/kg] | SMILES |
| --- | --- | --- | --- | --- | --- | --- | --- | --- | --- | --- | --- | --- |
| 1500 | 28 | 141 | 138 | 9.8 | 55 | 1 | 74 | 8.6 | 3 | 90 | 3.2 | CC(C)n1cc(S(=O)(=O)c2ccc(CNC(=O)c3cc4ccncc4o3)nc2)cn1 |
| 1000 |  |  | 36 |  | 105 |  | 62 |  | 1.2 |  | 3 | O=C(NCc1ccc([S@@](=O)c2cc(F)cc(F)c2)cn1)c1cc2ccncc2o1 |
| 70 |  |  | 55.8 |  | 225 |  | 31 |  | 0.27 |  | 17 | CC(C)CN1CCC([S@](=O)c2ccc(CNC(=O)c3cc4ccncc4o3)cc2)CC1 |
| 1000 | 33 | 115 | 60 | 6.7 | 40 | 1.6 | 61 | 4.7 | 3.3 | 282 | 2 | O=C(NCc1ccc(S(=O)(=O)c2cc(F)cc(F)c2)cn1)c1cc2ccncc2o1 |
